# Columns and labels:
# [1] = molecular target: T1, Beta-ketoacyl-[acyl-carrier-protein] synthase III (Enterococcus faecalis (strain ATCC 700802 / V583), UniProt Q820T1); assay: Inhibitory concentration against Enterococcus faecalis beta-Ketoacyl-acyl carrier protein synthase III
# T1 sequence (Q820T1 whole entry): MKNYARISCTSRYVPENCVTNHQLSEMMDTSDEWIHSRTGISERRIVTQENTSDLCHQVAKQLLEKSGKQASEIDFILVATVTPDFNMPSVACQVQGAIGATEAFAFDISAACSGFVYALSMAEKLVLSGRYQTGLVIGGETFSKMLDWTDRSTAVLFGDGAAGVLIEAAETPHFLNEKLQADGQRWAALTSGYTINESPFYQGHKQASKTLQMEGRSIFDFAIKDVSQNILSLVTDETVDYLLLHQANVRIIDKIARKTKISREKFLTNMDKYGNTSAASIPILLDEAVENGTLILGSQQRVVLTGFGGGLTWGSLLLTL
# In short: (§1)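 Coupled FabD/FabH radiometric assay with His-tagged or tagless FabH expressed in E. coli BL21(DE3). The mix held 100 mM sodium phosphate pH 7.0, 2 mM DTT, 1 mM MgCl₂, 12.5 µM E. coli holo-ACP, 10 nM FabD and 3-5 nM FabH. Malonyl-CoA was added for 1 min, then acetyl-CoA plus [³H]acetyl-CoA, NADH and NADPH for 19 min. TCA-precipitated protein was counted by liquid scintillation; DMSO ≤2% final.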
# [2] = Minimum inhibitory concentration against Enterococcus faecalis VRE 583; assay type: functional, Enterococcus faecalis V583
# [3] = system: Streptococcus pneumoniae; assay: Minimum inhibitory concentration against Streptococcus pneumonia ATCC 6301; assay type: functional
# [4] = system: Neisseria meningitidis; assay: Minimum inhibitory concentration against Neisseria meningitides MC58 in presence of membrane permeablizing agent polymyxin B; assay type: functional
# [5] = molecular target: T2, Beta-ketoacyl-[acyl-carrier-protein] synthase III (Streptococcus pyogenes serotype M3 (strain ATCC BAA-595 / MGAS315), UniProt P0DB00); assay: Inhibitory concentration against Streptococcus pyogenes beta-Ketoacyl-acyl carrier protein synthase III
# T2 sequence (P0DB00 whole entry): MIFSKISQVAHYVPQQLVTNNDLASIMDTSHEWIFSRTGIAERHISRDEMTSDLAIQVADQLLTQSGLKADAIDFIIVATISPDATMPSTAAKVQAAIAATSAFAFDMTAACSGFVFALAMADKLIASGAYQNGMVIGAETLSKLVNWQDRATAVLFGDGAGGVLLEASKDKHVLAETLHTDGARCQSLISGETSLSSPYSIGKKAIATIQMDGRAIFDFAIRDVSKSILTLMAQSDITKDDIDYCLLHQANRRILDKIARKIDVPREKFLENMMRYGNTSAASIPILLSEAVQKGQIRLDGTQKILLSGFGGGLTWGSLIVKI
# In short: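 S. pyogenes FabH (10 nM, His-tagged or tagless, expressed in E. coli BL21(DE3)) was run in a coupled assay with 10 nM FabD, 12.5 µM holo-ACP, 100 mM sodium phosphate pH 7.0, 2 mM DTT and 1 mM MgCl₂. Malonyl-CoA was added for 1 min, then [³H]acetyl-CoA/acetyl-CoA with NADH and NADPH for 19 min. The reaction was stopped with cold TCA and the pellet read by scintillation. Inhibitor DMSO ≤2%.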
# [6] = system: Staphylococcus aureus; assay: Minimum inhibitory concentration against Staphylococcus aureus MRSA 703; assay type: functional
# [7] = molecular target: T3, Beta-ketoacyl-[acyl-carrier-protein] synthase III (Staphylococcus aureus subsp. aureus Mu50, UniProt P68795); assay: Inhibitory concentration against Staphylococcus aureus beta-Ketoacyl-acyl carrier protein synthase III
# T3 sequence (P68795 whole entry): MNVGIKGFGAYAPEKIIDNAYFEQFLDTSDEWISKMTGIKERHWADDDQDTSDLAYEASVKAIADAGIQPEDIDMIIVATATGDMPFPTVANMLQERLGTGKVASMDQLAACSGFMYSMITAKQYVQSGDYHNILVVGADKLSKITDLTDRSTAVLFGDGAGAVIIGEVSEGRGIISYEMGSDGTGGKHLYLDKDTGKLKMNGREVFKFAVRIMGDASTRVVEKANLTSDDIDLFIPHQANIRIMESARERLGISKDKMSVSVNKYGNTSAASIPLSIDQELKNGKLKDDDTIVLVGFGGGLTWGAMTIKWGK
# In short: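 Coupled FabD/FabH radiometric assay, 100 µL final, pH 7.0: 100 mM sodium phosphate, 2 mM DTT, 1 mM MgCl2, 12.5 µM E. coli holo-ACP, 10 nM FabD, 20 nM S. aureus FabH (His-tagged or tagless, expressed in E. coli BL21(DE3)). FabD started with malonyl-CoA for 1 min. Acetyl-CoA plus [3H]acetyl-CoA, NADH and NADPH then added; FabH reaction 19 min. Stopped with TCA; pellet counted by liquid scintillation. DMSO ≤2% final.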
# [8] = system: Escherichia coli; assay: Minimum inhibitory concentration against Escherichia coli TolC- mutant in presence of membrane permeablizing agent polymyxin B; assay type: functional
# [9] = molecular target: T4, Beta-ketoacyl-[acyl-carrier-protein] synthase III (Haemophilus influenzae (strain ATCC 51907 / DSM 11121 / KW20 / Rd), UniProt P43711); assay: Inhibitory concentration against Haemophilus influenzae beta-Ketoacyl-acyl carrier protein synthase III; in short: as §1
# T4 sequence (P43711 whole entry): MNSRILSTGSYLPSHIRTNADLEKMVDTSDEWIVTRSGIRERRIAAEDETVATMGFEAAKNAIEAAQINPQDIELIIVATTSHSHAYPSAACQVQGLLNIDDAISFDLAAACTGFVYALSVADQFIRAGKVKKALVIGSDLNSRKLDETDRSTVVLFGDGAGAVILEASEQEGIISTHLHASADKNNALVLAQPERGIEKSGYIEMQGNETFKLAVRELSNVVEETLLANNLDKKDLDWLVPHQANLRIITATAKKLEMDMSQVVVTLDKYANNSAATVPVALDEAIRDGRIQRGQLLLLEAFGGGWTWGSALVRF
# [10] = system: Streptococcus pyogenes; assay: Minimum inhibitory concentration against Streptococcus pyogenes NZ131; assay type: functional
smiles,measurement,setting,value
CCN(CC)S(=O)(=O)c1cc(C(=O)Nc2ccccc2C(=O)O)ccc1-c1ccccc1,IC50,[1],1.6 µM
O=C(Nc1ccccc1C(=O)O)c1ccc(-c2ccccc2)c(Oc2ccccc2)c1,MIC,[2],22 µg/mL
same,MIC,[3],1.4 µg/mL
same,MIC,[4],1.4 µg/mL
same,IC50,[1],0.056 µM
same,IC50,[5],0.05 µM
same,MIC,[6],11.3 µg/mL
same,IC50,[7],10 µM
same,MIC,[8],1.4 µg/mL
same,IC50,[9],> 100 µM
CCN(CC)S(=O)(=O)c1cc(C(=O)Nc2ccccc2C(=O)O)ccc1F,IC50,[1],8.4 µM
O=C(Nc1ccccc1C(=O)O)c1cccc(Oc2ccccc2)c1,IC50,[1],2.7 µM
O=C(Nc1ccccc1C(=O)O)c1ccc(-c2cn[nH]c2)c(Oc2ccccc2)c1,IC50,[1],22 µM
O=C(Nc1ccccc1C(=O)O)c1ccc(Br)c(Oc2ccccc2)c1,IC50,[1],1.1 µM
CCN(CC)S(=O)(=O)c1cc(C(=O)Nc2ccccc2C(=O)O)ccc1N1CCCCC1,IC50,[1],2.2 µM
CCN(CC)S(=O)(=O)c1cc(C(=O)Nc2ccccc2C(=O)O)ccc1Br,IC50,[1],1.6 µM
CCN(CC)S(=O)(=O)c1cc(C(=O)Nc2ccccc2C(=O)O)ccc1Oc1ccccc1,IC50,[1],6.1 µM
O=C(Nc1ccccc1C(=O)O)c1ccc(-c2ccc(O)cc2)c(Oc2ccccc2)c1,IC50,[1],0.41 µM
O=C(Nc1ccccc1C(=O)O)c1ccc(N2CCNCC2)c(Oc2ccccc2)c1,IC50,[1],185 µM
O=C(Nc1ccsc1C(=O)O)c1cccc(Oc2ccccc2)c1,IC50,[1],10.1 µM
CN1CCN(c2ccc(C(=O)Nc3ccccc3C(=O)O)cc2Oc2ccccc2)CC1,IC50,[1],25 µM
O=C(Nc1ccccc1C(=O)O)c1ccc(N2CCCCC2)c(Oc2ccccc2)c1,IC50,[1],0.29 µM
O=C(Nc1cccnc1C(=O)O)c1cccc(Oc2ccccc2)c1,IC50,[1],290 µM
O=C(Nc1sccc1C(=O)O)c1cccc(Oc2ccccc2)c1,IC50,[1],43 µM
O=C(Nc1ccccc1C(=O)O)c1ccc(N2CCOCC2)c(Oc2ccccc2)c1,IC50,[1],3.2 µM
O=C(Nc1ccccc1C(=O)O)c1ccc(-c2ccc(F)c(Cl)c2)c(Oc2ccccc2)c1,IC50,[1],0.57 µM
CCOc1ccc(-c2ccc(C(=O)Nc3ccccc3C(=O)O)cc2Oc2ccccc2)cc1,IC50,[1],0.22 µM
O=C(Nc1ccccc1C(=O)O)c1ccc(-c2cccnc2)c(Oc2ccccc2)c1,IC50,[1],0.11 µM
O=C(Nc1ccccc1C(=O)O)c1ccc(-c2ccc(C(F)(F)F)cc2)c(Oc2ccccc2)c1,MIC,[10],2.8 µg/mL
same,MIC,[2],5.6 µg/mL
same,MIC,[3],0.7 µg/mL
same,MIC,[4],1.4 µg/mL
same,IC50,[1],0.096 µM
same,MIC,[6],5.6 µg/mL
same,MIC,[8],0.7 µg/mL
O=C(Nc1ccccc1C(=O)O)c1ccc(-c2cccc(OC(F)(F)F)c2)c(Oc2ccccc2)c1,IC50,[1],0.47 µM
CC(C)c1cccc(-c2ccc(C(=O)Nc3ccccc3C(=O)O)cc2Oc2ccccc2)c1,MIC,[10],2.8 µg/mL
same,MIC,[2],5.6 µg/mL
same,MIC,[3],1.4 µg/mL
same,MIC,[4],1.4 µg/mL
same,IC50,[1],0.79 µM
same,MIC,[6],5.6 µg/mL
same,MIC,[8],2.8 µg/mL
CCN(CC)S(=O)(=O)c1cc(C(=O)Nc2ccccc2C(=O)O)ccc1OC,IC50,[1],11.4 µM
CC1CN(c2ccc(C(=O)Nc3ccccc3C(=O)O)cc2Oc2ccccc2)CC(C)N1 (configuration not stated),IC50,[1],38 µM
O=C(Nc1ccccc1C(=O)O)c1ccc(N2CCSCC2)c(Oc2ccccc2)c1,IC50,[1],1.2 µM
O=C(Nc1ccccc1C(=O)O)c1ccc(-c2ccc(F)cc2F)c(Oc2ccccc2)c1,MIC,[10],2.8 µg/mL
same,MIC,[2],11.3 µg/mL
same,MIC,[3],2.8 µg/mL
same,MIC,[4],0.36 µg/mL
same,IC50,[1],0.16 µM
same,MIC,[6],5.6 µg/mL
same,MIC,[8],0.7 µg/mL
O=C(O)c1ccc(-c2ccc(C(=O)Nc3ccccc3C(=O)O)cc2Oc2ccccc2)cc1,IC50,[1],2.1 µM
O=C(Nc1ccccc1C(=O)O)c1ccc(F)c(Oc2ccccc2)c1,IC50,[1],3.8 µM
CS(=O)(=O)c1ccc(-c2ccc(C(=O)Nc3ccccc3C(=O)O)cc2Oc2ccccc2)cc1,MIC,[10],22 µg/mL
same,MIC,[2],> 45 µg/mL
same,MIC,[3],45 µg/mL
same,MIC,[4],5.6 µg/mL
same,IC50,[1],0.028 µM
same,IC50,[5],0.003 µM
same,MIC,[6],45 µg/mL
same,IC50,[7],24 µM
same,MIC,[8],5.6 µg/mL
same,IC50,[9],> 100 µM
O=C(Nc1cccc(O)c1C(=O)O)c1ccc(Br)c(Oc2ccccc2)c1,MIC,[10],11.3 µg/mL
same,MIC,[2],> 45 µg/mL
same,MIC,[3],45 µg/mL
same,MIC,[4],2.8 µg/mL
same,IC50,[1],0.062 µM
same,IC50,[5],0.034 µM
same,MIC,[6],45 µg/mL
same,IC50,[7],12.3 µM
same,MIC,[8],2.8 µg/mL
same,IC50,[9],20 µM
O=C(Nc1ccccc1C(=O)O)c1cccc(Oc2ccc(F)cc2)c1,IC50,[1],5 µM
O=C(O)c1ccc(Oc2cccc(C(=O)Nc3ccccc3C(=O)O)c2)cc1,IC50,[1],4.4 µM
O=C(Nc1ncccc1C(=O)O)c1cccc(Oc2ccccc2)c1,IC50,[1],> 1000 µM
O=C(Nc1cccc(O)c1C(=O)O)c1cccc(Oc2ccccc2)c1,IC50,[1],0.41 µM
Cc1ccc(-c2ccc(C(=O)Nc3ccccc3C(=O)O)cc2Oc2ccccc2)cc1,IC50,[1],0.16 µM
Cc1cc(-c2ccc(C(=O)Nc3ccccc3C(=O)O)cc2Oc2ccccc2)ccc1Cl,MIC,[10],1.4 µg/mL
same,MIC,[2],5.6 µg/mL
same,MIC,[3],2.8 µg/mL
same,MIC,[4],0.7 µg/mL
same,IC50,[1],0.25 µM
same,MIC,[6],5.6 µg/mL
same,MIC,[8],0.7 µg/mL
CC1CC(C)CN(c2ccc(C(=O)Nc3ccccc3C(=O)O)cc2Oc2ccccc2)C1 (configuration not stated),MIC,[10],2.8 µg/mL
same,MIC,[2],11.3 µg/mL
same,MIC,[3],2.8 µg/mL
same,MIC,[4],2.8 µg/mL
same,IC50,[1],0.27 µM
same,MIC,[6],5.6 µg/mL
same,MIC,[8],5.6 µg/mL
CCN(CC)S(=O)(=O)c1cc(C(=O)Nc2ccccc2C(=O)O)cc(C)c1Br,IC50,[1],160 µM
CCN(CC)S(=O)(=O)c1cc(C(=O)Nc2ccccc2C(=O)O)ccc1OCC1CCCC1,IC50,[1],2.1 µM
Cc1cc(-c2ccc(C(=O)Nc3ccccc3C(=O)O)cc2Oc2ccccc2)ccc1F,MIC,[10],2.8 µg/mL
same,MIC,[2],2.8 µg/mL
same,MIC,[3],0.7 µg/mL
same,MIC,[4],0.7 µg/mL
same,IC50,[1],0.24 µM
same,MIC,[6],5.6 µg/mL
same,MIC,[8],0.7 µg/mL
O=C(Nc1cccc(O)c1C(=O)O)c1ccc(-c2ccccc2)c(Oc2ccccc2)c1,MIC,[10],5.6 µg/mL
same,MIC,[2],> 45 µg/mL
same,MIC,[3],22 µg/mL
same,MIC,[4],1.4 µg/mL
same,IC50,[1],0.004 µM
same,IC50,[5],0.004 µM
same,MIC,[6],22 µg/mL
same,IC50,[7],3.8 µM
same,MIC,[8],1.4 µg/mL
same,IC50,[9],2.4 µM
O=C(Nc1ccccc1C(=O)O)c1ccc(-c2ccc(F)c(F)c2)c(Oc2ccccc2)c1,IC50,[1],0.33 µM
O=C(Nc1cccc(F)c1C(=O)O)c1cccc(Oc2ccccc2)c1,IC50,[1],6 µM
O=C(O)c1cccc(Oc2cccc(C(=O)Nc3ccccc3C(=O)O)c2)c1,IC50,[1],3.7 µM
O=C(Nc1ccccc1C(=O)O)c1cccc(Oc2ccncc2)c1,IC50,[1],10 µM

# Reference: ChEMBL document CHEMBL1140263, “Structure-based design, synthesis, and study of potent inhibitors of beta-ketoacyl-acyl carrier protein synthase III as potential antimicrobial agents” (J Med Chem, 2005)
